One compound from ChEMBL document CHEMBL3997800, “Discovery of Multitarget Agents Active as Broad-Spectrum Antivirals and Correctors of Cystic Fibrosis Transmembrane Conductance Regulator for Associated Pulmonary Diseases” (J Med Chem, 2017) can be followed below.

One may read the EC50 as the concentration that produces a half-maximal response. A low value points to greater potency. Usually IC50 stands for the concentration that gives 50% inhibition.

The source made the active and inactive calls. The calls are words filed in the database; no cut-off is given here. Bounds are passed on as bounds.

Data set [1] deals with Focal adhesion kinase 1 (Homo sapiens) (UniProt Q05397). The experiment in a line: Inhibition of […] recombinant human FAK (393 to 698 residues) expressed in baculovirus infected sf9 cells assessed as residual activity at 100 uM using poly(Glu,Tyr)4:1 as substrate by ADP-Glo bioluminescence assay relative to control relative to control. Summed up: (§1)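 Kinase reactions followed manufacturer's instructions with 10-50 ng enzyme, in 10 µL for 10 min at 30 °C; NP-40 or BSA added for some kinases. Compound at 100 µM. Residual activity is the mean of two independent replicates.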
Focal adhesion kinase 1 (Homo sapiens), sequence (Q05397 2-1052 limits assumed): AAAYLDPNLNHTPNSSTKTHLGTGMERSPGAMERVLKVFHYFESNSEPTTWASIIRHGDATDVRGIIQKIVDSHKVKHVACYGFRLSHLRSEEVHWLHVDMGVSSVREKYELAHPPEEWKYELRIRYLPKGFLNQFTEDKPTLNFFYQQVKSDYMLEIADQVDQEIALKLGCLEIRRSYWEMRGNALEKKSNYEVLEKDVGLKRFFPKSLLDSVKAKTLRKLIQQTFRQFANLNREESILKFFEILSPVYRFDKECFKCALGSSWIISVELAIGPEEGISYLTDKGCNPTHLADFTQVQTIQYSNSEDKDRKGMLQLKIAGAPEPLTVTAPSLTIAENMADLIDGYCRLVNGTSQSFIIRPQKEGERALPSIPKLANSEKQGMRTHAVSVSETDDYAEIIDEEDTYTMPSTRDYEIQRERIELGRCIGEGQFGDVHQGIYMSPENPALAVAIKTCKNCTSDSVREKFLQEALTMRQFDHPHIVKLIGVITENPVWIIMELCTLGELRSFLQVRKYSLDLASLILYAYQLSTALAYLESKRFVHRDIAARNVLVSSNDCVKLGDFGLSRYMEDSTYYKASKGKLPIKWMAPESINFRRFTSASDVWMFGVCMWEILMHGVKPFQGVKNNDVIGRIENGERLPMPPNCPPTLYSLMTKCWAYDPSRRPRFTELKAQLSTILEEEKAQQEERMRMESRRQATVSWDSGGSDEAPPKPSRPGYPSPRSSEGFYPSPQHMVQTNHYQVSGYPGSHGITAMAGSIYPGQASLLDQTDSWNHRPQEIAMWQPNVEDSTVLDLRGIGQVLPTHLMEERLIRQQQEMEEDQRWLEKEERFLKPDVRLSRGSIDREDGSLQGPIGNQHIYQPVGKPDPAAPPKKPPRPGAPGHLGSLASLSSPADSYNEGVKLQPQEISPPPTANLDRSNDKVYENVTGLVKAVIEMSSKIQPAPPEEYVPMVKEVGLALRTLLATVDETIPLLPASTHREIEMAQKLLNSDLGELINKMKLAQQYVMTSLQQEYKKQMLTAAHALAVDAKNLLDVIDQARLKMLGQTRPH
(In ADP-Glo the light output rises with the ADP produced.)

In data set [2] the test system is Enterovirus A71. As to the kind of experiment: Antiviral activity against Enterovirus 71 H08300 461#812 clinical isolates incubated for 2 to 3 days. Format: functional. The conditions noted are these: Enterovirus A.
Data set [3] concerns Cystic fibrosis transmembrane conductance regulator (Homo sapiens), P13569 [F508del]. The experiment in a line: Potentiator activity at CFTR F508 deletion mutant (unknown origin) expressed in HEK293 cells assessed as increase in aninon permeability at 10 uM […] by YFP probe based imaging method. Format: cell-based.
Cystic fibrosis transmembrane conductance regulator (Homo sapiens), P13569 [F508del], sequence (P13569 as listed by the source): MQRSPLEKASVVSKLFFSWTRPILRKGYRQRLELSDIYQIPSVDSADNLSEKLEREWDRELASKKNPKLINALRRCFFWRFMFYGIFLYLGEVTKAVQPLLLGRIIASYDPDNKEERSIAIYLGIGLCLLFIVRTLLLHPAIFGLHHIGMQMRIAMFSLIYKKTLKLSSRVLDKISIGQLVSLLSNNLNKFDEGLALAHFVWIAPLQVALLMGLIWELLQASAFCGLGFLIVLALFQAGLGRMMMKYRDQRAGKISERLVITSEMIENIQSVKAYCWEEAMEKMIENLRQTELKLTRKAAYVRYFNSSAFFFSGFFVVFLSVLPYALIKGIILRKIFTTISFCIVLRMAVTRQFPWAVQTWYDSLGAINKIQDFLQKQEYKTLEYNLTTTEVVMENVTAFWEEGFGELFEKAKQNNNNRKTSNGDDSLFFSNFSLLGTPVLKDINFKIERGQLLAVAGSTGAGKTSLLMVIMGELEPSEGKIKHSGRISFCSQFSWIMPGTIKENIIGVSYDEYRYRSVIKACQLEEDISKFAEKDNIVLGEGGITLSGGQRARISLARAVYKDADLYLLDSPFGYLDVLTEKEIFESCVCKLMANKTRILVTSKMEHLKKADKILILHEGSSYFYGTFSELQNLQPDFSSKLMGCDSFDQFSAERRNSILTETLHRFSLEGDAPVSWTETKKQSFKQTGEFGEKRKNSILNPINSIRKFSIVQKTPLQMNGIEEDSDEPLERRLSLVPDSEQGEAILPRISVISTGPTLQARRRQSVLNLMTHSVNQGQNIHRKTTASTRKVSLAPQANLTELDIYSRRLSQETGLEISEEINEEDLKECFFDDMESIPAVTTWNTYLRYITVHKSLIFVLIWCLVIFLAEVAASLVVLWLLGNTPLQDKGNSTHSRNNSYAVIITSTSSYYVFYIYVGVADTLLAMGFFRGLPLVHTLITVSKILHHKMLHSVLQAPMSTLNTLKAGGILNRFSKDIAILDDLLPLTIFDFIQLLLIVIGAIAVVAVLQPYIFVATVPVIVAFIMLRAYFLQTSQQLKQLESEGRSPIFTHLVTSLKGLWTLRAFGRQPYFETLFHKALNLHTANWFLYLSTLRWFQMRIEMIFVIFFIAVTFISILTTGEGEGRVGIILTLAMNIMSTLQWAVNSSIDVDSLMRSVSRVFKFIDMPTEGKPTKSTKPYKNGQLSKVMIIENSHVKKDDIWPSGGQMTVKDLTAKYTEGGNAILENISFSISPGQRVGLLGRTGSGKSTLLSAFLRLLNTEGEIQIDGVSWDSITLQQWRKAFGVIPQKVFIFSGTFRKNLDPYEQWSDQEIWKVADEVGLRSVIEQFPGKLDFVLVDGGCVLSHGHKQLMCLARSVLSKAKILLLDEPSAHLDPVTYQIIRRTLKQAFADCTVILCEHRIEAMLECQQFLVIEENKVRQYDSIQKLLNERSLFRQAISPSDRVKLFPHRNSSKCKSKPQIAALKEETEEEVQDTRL
Data set [4] is described as follows: Inhibition of full length recombinant His6-tagged PI4K3beta (unknown origin) expressed in Sf9 insect cells using PI : PS as substrate in presence of [gamma-33P]-ATP by scintillation counting method. Set-up: species or system Homo sapiens. Particulars: read-out: IC50.
The target of data set [5] is PI3-kinase p110-alpha/p85-alpha (Homo sapiens) (UniProt P27986+P42336). As to the kind of experiment: Inhibition of full length recombinant human N-terminal His6-tagged PI3Kalpha (1 to 1068 residues)/full length human N-terminal myc-tagged P85alpha (1 to 724 residues) expressed in Sf9 insect cells assessed as residual activity at 100 uM using PI : PS as substrate in presence of [gamma-33P]-ATP by scintillation counting method relative to control.

Data set [6] can be described thus: Selectivity index, ratio of CC50 for human RD cells to EC50 for Enterovirus 71. Format: toxicity. Particulars: read-out: Ratio CC50/EC50. Summed up:
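SI is CC50/EC50. CC50 is from the MTS assay on uninfected RD cells and EC50 from the EV71 CPE-reduction assay, both medians of three dose-response curves run in parallel.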

The subject of data set [7] is Enterovirus A71. As to the kind of experiment: Antiviral activity against Enterovirus 71 11316 clinical isolates incubated for 2 to 3 days. The class given is functional. The conditions noted are these: Enterovirus A.
Data set [8] relates to Cystic fibrosis transmembrane conductance regulator (Homo sapiens), P13569 [F508del]. As to the kind of experiment: Corrector activity at CFTR F508 deletion mutant (unknown origin) expressed in HEK293 cells assessed as increase in steady-state level of F508 deletion mutant at plasma membrane at 10 uM preincubated for 24 hrs followed by compound washout by pHTomato dye based fluorescence imaging method. Format: cell-based. An outline of the steps: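 HEK293 cells were transiently transfected (Lipofectamine 2000) with F508del-CFTR-pHTomato plus co-expressed soluble eGFP, then kept 24 h at 37 °C. Next, 24 h at 30 °C with 10 μM drug. Imaging in pH 7.4 HEPES buffer, then extracellular pH shifted to ~6.5 (MES) and ~8.8 (Tris). The eGFP-normalized fluorescence rise (ΔF) estimates membrane CFTR.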

Data set [9] has as its target Tyrosine-protein kinase HCK (Homo sapiens) (UniProt P08631). The experiment in a line: Inhibition of full-length recombinant human HCK assessed as residual activity at 100 uM using poly(Glu,Tyr)4:1 as substrate by ADP-Glo bioluminescence assay relative to control relative to control. An outline of the steps:
as §1

Tyrosine-protein kinase HCK (Homo sapiens), sequence (P08631 2-526 limits assumed): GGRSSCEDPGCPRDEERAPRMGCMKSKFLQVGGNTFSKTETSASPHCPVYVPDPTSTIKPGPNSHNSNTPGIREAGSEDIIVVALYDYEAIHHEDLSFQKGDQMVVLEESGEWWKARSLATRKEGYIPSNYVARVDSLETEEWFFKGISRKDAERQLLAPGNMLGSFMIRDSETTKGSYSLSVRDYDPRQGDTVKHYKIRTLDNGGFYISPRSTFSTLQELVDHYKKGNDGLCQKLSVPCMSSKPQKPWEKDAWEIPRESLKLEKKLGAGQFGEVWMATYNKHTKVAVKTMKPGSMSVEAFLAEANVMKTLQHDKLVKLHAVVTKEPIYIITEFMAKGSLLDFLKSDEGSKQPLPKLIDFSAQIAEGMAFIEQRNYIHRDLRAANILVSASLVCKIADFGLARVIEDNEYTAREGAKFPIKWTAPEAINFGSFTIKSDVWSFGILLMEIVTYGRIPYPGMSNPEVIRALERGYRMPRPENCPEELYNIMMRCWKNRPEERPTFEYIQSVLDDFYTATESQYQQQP

Turning to `CC(=O)c1cccc(Nc2nc(-c3sc(NC(=O)OC(C)(C)C)nc3C)cs2)c1`, the values for the Activity in data set [1], in [5] and in [9] were 82%, 64% and 100%, respectively. The EC50 with Enterovirus A71 [2] was 970 nM; in the data set with Enterovirus A71 [7], less than 1390 nM. Also, the result in data set [3] was inactive. Besides, the IC50 in data set [4] came out at 4670 nM. In addition, the selectivity ratio in [6] is 29.7. In addition, in [8], the result was Active.
